According to ChEMBL document CHEMBL1128545, “Effect of a chiral 4-alkyl substituent in hallucinogenic amphetamines” (J Med Chem, 1995):

Key:
[1] = target: Serotonin 2 (5-HT2) receptor (Rattus norvegicus, UniProt P30994+P08909+P14842); experiment: Binding affinity against 5-hydroxytryptamine 2 receptor from rat frontal cortex using [125]-(R)-DOI as radioligand; assay type: tissue-based
Procedure, shortened: (§1)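 Rat frontal cortex (male Sprague–Dawley) homogenized in 0.32 M sucrose, preincubated twice 10 min at 37 °C; assay in 50 mM Tris HCl pH 7.4 with EDTA, ascorbate, 10 mM MgCl2, 10 µM pargyline, 200–400 µg protein. Triplicates, 3–4 experiments; parameters fitted by EBDA/LIGAND.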

Rattus norvegicus [2] = species on record: Rattus norvegicus; experiment: Potency against LSD trained rat, activity is expressed as ED50; assay type: functional
Rattus norvegicus [3] = experiment: Percentage of rats selecting the drug lever (% SDL) for dose 0.87(umol/kg); assay type: functional
Procedure, shortened: (§2)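 Drugs are given ip in saline. Test sessions run under extinction and end at 50 presses on one lever. Rats must hold 85% accuracy on training days. The read-out is the percentage of rats choosing the drug lever at each dose.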

Rattus norvegicus [4] = experiment: Percentage of rats selecting the drug lever (% SDL) for dose 1.74(umol/kg); assay type: functional; procedure, shortened: as §2
Rattus norvegicus [5] = experiment: Percentage of rats selecting the drug lever (% SDL) for dose 3.48(umol/kg); assay type: functional; procedure, shortened: as §2
Rattus norvegicus [6] = experiment: Percentage of rats selecting the drug lever (% SDL) for dose 5.22(umol/kg); assay type: functional; procedure, shortened: as §2
[7] = Hill coefficient of the compound
Procedure, shortened: as §1, with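 “protein. Displacement of 0.25 nM [125I]-(R)-DOI, 15 min at 37 °C, GF/C filtration, γ-counting.” for “protein.”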

Rattus norvegicus [8] = experiment: Percentage of rats selecting the drug lever (% SDL) for dose 13.91(umol/kg); assay type: functional; procedure, shortened: as §2
Rattus norvegicus [9] = experiment: Percentage of rats selecting the drug lever (% SDL) for dose 6.96(umol/kg); assay type: functional; procedure, shortened: as §2
Rattus norvegicus [10] = experiment: Percentage of rats selecting the drug lever (% SDL) for dose 3.48 (umol/kg); assay type: functional; procedure, shortened: as §2
Rattus norvegicus [11] = experiment: Percentage of rats selecting the drug lever (% SDL) for dose 0.51(umol/kg); assay type: functional; procedure, shortened: as §2
Rattus norvegicus [12] = experiment: Percentage of rats selecting the drug lever (% SDL) for dose 0.77(umol/kg); assay type: functional; procedure, shortened: as §2
Rattus norvegicus [13] = experiment: Percentage of rats selecting the drug lever (% SDL) for dose 1.02(umol/kg); assay type: functional; procedure, shortened: as §2
Rattus norvegicus [14] = experiment: Percentage of rats selecting the drug lever (% SDL) for dose 2.04(umol/kg); assay type: functional; procedure, shortened: as §2
Rattus norvegicus [15] = experiment: Percentage of rats selecting the drug lever (% SDL) for dose 0.012 (umol/kg); assay type: functional; procedure, shortened: as §2
Rattus norvegicus [16] = experiment: Percentage of rats selecting the drug lever (% SDL) for dose 0.024(umol/kg); assay type: functional; procedure, shortened: as §2
Rattus norvegicus [17] = experiment: Percentage of rats selecting the drug lever (% SDL) for dose 0.047(umol/kg); assay type: functional; procedure, shortened: as §2
Rattus norvegicus [18] = experiment: Percentage of rats selecting the drug lever (% SDL) for dose 0.093(umol/kg); assay type: functional; procedure, shortened: as §2
Rattus norvegicus [19] = experiment: Percentage of rats selecting the drug lever (% SDL) for dose 0.186 (umol/kg); assay type: functional; procedure, shortened: as §2

With `CC[C@@H](C)c1cc(OC)c(CC(C)N)cc1OC` (stereo partly drawn) the Ki [1] was 7.84 nM, the ED50 (Rattus norvegicus [2]) was 3.08 µmol/kg and the SDL (Rattus norvegicus [3]) was 0%. For the same molecule, the SDL (Rattus norvegicus [4]) was 25%, the SDL (Rattus norvegicus [5]) was 50% and the SDL (Rattus norvegicus [6]) was 80%. It also gave a Hill coefficient [7] of 1.
`CCC(C)c1cc(OC)c(CC(C)N)cc1OC` (stereo not drawn) gave an ED50 (Rattus norvegicus [2]) of 3.69 µmol/kg, an SDL (Rattus norvegicus [4]) of 18% and an SDL (Rattus norvegicus [8]) of 90%. The SDL (Rattus norvegicus [9]) was 70% and the SDL (Rattus norvegicus [10]) was 60%.
Molecule `COc1cc(CC(C)N)c(OC)cc1C` (stereo not drawn) [DOM] has an ED50 (Rattus norvegicus [2]) of 0.61 µmol/kg, an SDL (Rattus norvegicus [11]) of 13% and an SDL (Rattus norvegicus [12]) of 67%. It also gave an SDL (Rattus norvegicus [13]) of 67%, an SDL (Rattus norvegicus [14]) of 100% and a Hill coefficient [7] of 0.89.
For `CC[C@H](C)c1cc(OC)c(CC(C)N)cc1OC` (stereo partly drawn), the Ki [1] was 7.87 nM, the ED50 (Rattus norvegicus [2]) was 4.76 µmol/kg and the Hill coefficient [7] was 1.06.
With `CCN(CC)C(=O)[C@@H]1C=C2c3cccc4[nH]cc(c34)C[C@H]2N(C)C1` [LYSERGIDE] the ED50 (Rattus norvegicus [2]) was 0.02 µmol/kg, the SDL (Rattus norvegicus [15]) was 13% and the SDL (Rattus norvegicus [16]) was 13%. For the same molecule, the SDL (Rattus norvegicus [17]) was 38%, the SDL (Rattus norvegicus [18]) was 89% and the SDL (Rattus norvegicus [19]) was 100%. For the same molecule, the Hill coefficient [7] was 1.18.
